Laboratory results published in ChEMBL document CHEMBL1240478, “Inhibitors of human neutrophil elastase based on a highly functionalized N-amino-4-imidazolidinone scaffold” (Eur J Med Chem, 2010).
Calls of active or inactive are those of the source. The rule behind the calls is not given here.

Experiments:
[1] = target: T1, Neutrophil elastase (Homo sapiens) (UniProt P08246); assay: Inhibition of human neutrophil elastase at 3.5 mM after 30 mins assessed as p-nitroaniline release
T1 sequence (whole entry): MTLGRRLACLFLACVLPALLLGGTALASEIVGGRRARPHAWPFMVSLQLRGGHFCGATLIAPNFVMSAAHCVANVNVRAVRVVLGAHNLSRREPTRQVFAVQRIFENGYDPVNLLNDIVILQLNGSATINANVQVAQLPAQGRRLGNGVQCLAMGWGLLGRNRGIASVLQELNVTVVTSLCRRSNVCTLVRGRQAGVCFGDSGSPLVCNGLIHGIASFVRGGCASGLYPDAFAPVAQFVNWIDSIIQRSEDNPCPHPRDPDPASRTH
Outline: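 HNE (7.0 μM stock) preincubated 30 min at 25 °C with inhibitor in DMSO at inhibitor/enzyme ratio 500, in 0.1 M HEPES/0.5 M NaCl pH 7.25. Methoxysuccinyl-Ala-Ala-Pro-Val p-nitroanilide then added, and p-nitroaniline release followed at 410 nm for 2 min. DMSO-only control. Remaining activity = (v/v0)×100, mean of duplicate or triplicate runs.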

[2] = target: Myeloblastin (proteinase 3) (Homo sapiens) (UniProt P24158); assay: Inhibition of human neutrophil proteinase 3 at 1.73 mM
Sequence of Myeloblastin (proteinase 3) (Homo sapiens) (P24158 whole entry, looked up): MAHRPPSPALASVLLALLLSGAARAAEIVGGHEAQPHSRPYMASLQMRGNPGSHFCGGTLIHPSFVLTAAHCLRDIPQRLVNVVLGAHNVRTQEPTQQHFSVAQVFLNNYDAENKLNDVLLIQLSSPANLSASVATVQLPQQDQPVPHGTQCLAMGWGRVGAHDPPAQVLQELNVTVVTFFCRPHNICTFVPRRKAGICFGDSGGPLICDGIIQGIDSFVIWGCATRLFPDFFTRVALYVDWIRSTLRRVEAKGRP

Neutrophil elastase = target: T2, Neutrophil elastase (Homo sapiens, UniProt P08246); assay: Reversible competitive inhibition of human neutrophil elastase by Dixon plot analysis
T2 sequence (P08246 whole entry): T1 sequence (whole entry)

| inhibition [1] [%] | inhibition [2] | Ki (Neutrophil elastase) [µM] | Structure (SMILES) |
| --- | --- | --- | --- |
| 0 | 0% | – | CCOC(=O)CNC(=O)NN1CN(Cc2ccccc2)C(Cc2ccccc2)C1=O (racemic) |
| 0 | 0% | – | O=C(O)c1ccccc1C(=O)NN1CNC(Cc2ccccc2)C1=O (racemic) |
| 0 | 0% | – | O=C(O)c1ccccc1C(=O)NN1CN(Cc2ccccc2)C(Cc2ccccc2)C1=O (racemic) |
| 0 | 0% | – | O=C(NN1CNC(Cc2ccccc2)C1=O)C1CC(=O)N(Cc2ccc(F)cc2)C1 (racemic) |
| 0 | 0% | – | O=C(NCCc1ccccc1)NN1CNC(Cc2ccccc2)C1=O (racemic) |
| 0 | 0% | – | CC(C)CC1C(=O)N(NC(=O)NCCc2ccccc2)CN1Cc1ccccc1 (racemic) |
| 0 | 0% | – | O=C(NN1CN(Cc2ccccc2)C(Cc2ccccc2)C1=O)C1CC(=O)N(Cc2ccc(F)cc2)C1 (racemic) |
| 0 | 0% | – | O=C(NN1CNC(Cc2ccccc2)C1=O)C1CC(=O)N(Cc2ccccc2)C1 (racemic) |
| 0 | 0% | – | CC(C)CC1C(=O)N(NC(=O)CCc2ccccc2)CN1Cc1ccccc1 (racemic) |
| 0 | 0% | – | CCOC(=O)CNC(=O)NN1CN(Cc2ccccc2)C(CC(C)C)C1=O (racemic) |
| 0 | 0% | – | O=C(NCCc1ccccc1)NN1CN(Cc2ccccc2)C(Cc2ccccc2)C1=O (racemic) |
| – | inactive | 7.34 | CC(C)C[C@@H]1C(=O)N(NC(=O)[C@@H](Cc2ccccc2)NC(=O)OCc2ccccc2)CN1Cc1ccccc1 (racemic) |
| 0 | 0% | – | O=C(O)CCC(=O)NN1CN(Cc2ccccc2)C(Cc2ccccc2)C1=O (racemic) |
| 0 | 0% | – | CC(C)CC1C(=O)N(NC(=O)c2ccccc2C(=O)O)CN1Cc1ccccc1 (racemic) |
| 0 | 0% | – | CC(C)CC1C(=O)N(N(S(C)(=O)=O)S(C)(=O)=O)CN1Cc1ccccc1 (racemic) |
| 0 | 0% | – | O=C(O)CCC(=O)NN1CNC(Cc2ccccc2)C1=O (stereo not given) |
| 0 | 0% | – | O=C(NN1CN(Cc2ccccc2)C(Cc2ccccc2)C1=O)C1CC(=O)N(Cc2ccco2)C1 (racemic) |
| 0 | 0% | – | O=C(NN1CN(Cc2ccccc2)C(Cc2ccccc2)C1=O)C1CC(=O)N(Cc2ccccc2)C1 (racemic) |
| 0 | 0% | – | Cc1ccc(S(=O)(=O)N(N2CN(Cc3ccccc3)C(CC(C)C)C2=O)S(=O)(=O)c2ccc(C)cc2)cc1 (racemic) |
| 0 | 0% | – | CC(C)CC1C(=O)N(NC(=O)CCC(=O)O)CN1Cc1ccccc1 (racemic) |
